The results in this text go back to ChEMBL document CHEMBL4376859, “Prodrugs for nitroreductase-based cancer therapy-3: Antitumor activity of the novel dinitroaniline prodrugs/Ssap-NtrB enzyme suicide gene system: Synthesis, in vitro and in silico evaluation in prostate cancer” (Eur J Med Chem, 2020).

Data set [1] concerns the target T1, Oxygen-insensitive NAD(P)H nitroreductase (Escherichia coli K-12, UniProt P38489).
T1 sequence (P38489 whole entry): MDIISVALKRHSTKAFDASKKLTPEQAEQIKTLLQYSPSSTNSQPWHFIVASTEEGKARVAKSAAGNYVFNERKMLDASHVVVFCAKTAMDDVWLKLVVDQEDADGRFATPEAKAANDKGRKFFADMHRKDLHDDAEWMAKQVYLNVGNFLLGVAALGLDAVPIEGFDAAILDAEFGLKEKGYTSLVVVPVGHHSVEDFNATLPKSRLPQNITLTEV
In words: Substrate activity at Escherichia coli nitroreductase nfsB assessed as Kcat upto 1 mM using NADH as cofactor in sodium phosphate buffer at pH 7.5 incubated for 5 mins by RP-HPLC. It is filed as ADME. To be noted: pH 7.5, 5 min.

In data set [2] the target is T2, Putative nitroreductase (Staphylococcus saprophyticus subsp. saprophyticus (strain ATCC 15305 / DSM20229 / NCIMB 8711 / NCTC 7292 / S-41), UniProt Q4A0P1).
T2 sequence (Q4A0P1 whole entry): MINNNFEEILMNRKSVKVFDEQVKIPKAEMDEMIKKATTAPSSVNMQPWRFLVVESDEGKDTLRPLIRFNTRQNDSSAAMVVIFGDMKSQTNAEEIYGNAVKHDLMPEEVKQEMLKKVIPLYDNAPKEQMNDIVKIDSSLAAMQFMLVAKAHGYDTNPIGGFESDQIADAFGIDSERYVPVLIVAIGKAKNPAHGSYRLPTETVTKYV
Put plainly: Substrate activity at Staphylococcus saprophyticus nitroreductase NtrB assessed as Kcat using NADPH as cofactor in Tris-Cl buffer at pH 7.5 incubated for 30 mins by HPLC analysis. It is filed as ADME. To be noted: pH 7.5, 0.5 h.

The target of data set [3] is T1, Oxygen-insensitive NAD(P)H nitroreductase. Put plainly: Substrate activity at Escherichia coli nitroreductase nfsB assessed as ratio of Kcat/Km upto 1 mM using NADH as cofactor in sodium phosphate buffer at pH 7.5 incubated for 5 mins by RP-HPLC. It is filed as ADME. To be noted: pH 7.5, 5 min.
Data set [4] deals with T2, Putative nitroreductase. In words: Substrate activity at Staphylococcus saprophyticus nitroreductase NtrB assessed as ratio of Kcat/Km using NADPH as cofactor in Tris-Cl buffer at pH 7.5 incubated for 30 mins by HPLC analysis. The data set is classed as ADME. The settings on record: pH 7.5, 0.5 h.
Data set [5] deals with T1, Oxygen-insensitive NAD(P)H nitroreductase. In words: Substrate activity at Escherichia coli nitroreductase nfsB assessed as ratio of Kcat/Km upto 1 mM using NADH as cofactor in sodium phosphate buffer at pH 7.5 incubated for 5 mins by RP-HPLC relative to CB1954/NfsB. It is filed as ADME. To be noted: pH 7.5, 5 min.
In data set [6] the target is T2, Putative nitroreductase. In words: Substrate activity at Staphylococcus saprophyticus nitroreductase NtrB assessed as ratio of Kcat/Km using NADPH as cofactor in Tris-Cl buffer at pH 7.5 incubated for 30 mins by HPLC analysis relative to CB1954/NfsB. It is filed as ADME. To be noted: pH 7.5, 0.5 h.
In data set [7] the target is T2, Putative nitroreductase. Put plainly: Binding affinity to Staphylococcus saprophyticus nitroreductase NtrB.
A short description of data set [8]: Substrate activity at Escherichia coli nitroreductase nfsA assessed as Kcat using NADPH as cofactor in Tris-Cl buffer at pH 7.5 by spectrophotometric method. It is filed as ADME.
Data set [9] concerns the target T1, Oxygen-insensitive NAD(P)H nitroreductase. Put plainly: Substrate activity at Escherichia coli nitroreductase nfsB assessed as Kcat using NADH as cofactor in Tris-Cl buffer at pH 7.5 by spectrophotometric method. The data set is classed as ADME.
Another data set has as its system nitroreductase nfsA. In words: Substrate activity at Escherichia coli nitroreductase nfsA assessed as Km using NADPH as cofactor in Tris-Cl buffer at pH 7.5 by spectrophotometry based Michaelis-Menten plot analysis. The data set is classed as ADME. To be noted: Escherichia coli nitroreductase nfsA enzyme.
The target of data set [10] is T1, Oxygen-insensitive NAD(P)H nitroreductase. Put plainly: Substrate activity at Escherichia coli nitroreductase nfsB assessed as Km using NADH as cofactor in Tris-Cl buffer at pH 7.5 by spectrophotometric method based Michaelis-Menten plot analysis. The data set is classed as ADME.
Data set [11] addresses T2, Putative nitroreductase. In words: Substrate activity at Staphylococcus saprophyticus nitroreductase NtrB assessed as Km using NADPH as cofactor in Tris-Cl buffer at pH 7.5 incubated for 30 mins by HPLC analysis. It is filed as ADME. To be noted: pH 7.5, 0.5 h.
The nature of data set [12]: Substrate activity at Escherichia coli nitroreductase nfsA assessed as ratio of Kcat/Km using NADPH as cofactor in Tris-Cl buffer at pH 7.5 by spectrophotometry based Michaelis-Menten plot analysis. The data set is classed as ADME.
Data set [13] has as its target T1, Oxygen-insensitive NAD(P)H nitroreductase. Put plainly: Substrate activity at Escherichia coli nitroreductase nfsB assessed as ratio of Kcat/Km using NADH as cofactor in Tris-Cl buffer at pH 7.5 by spectrophotometric method based Michaelis-Menten plot analysis. The data set is classed as ADME.
For data set [14] the target is unchanged. Put plainly: Substrate activity at Escherichia coli nitroreductase nfsB assessed as ratio of Kcat/Km using NADH as cofactor in Tris-Cl buffer at pH 7.5 by spectrophotometric method based Michaelis-Menten plot analysis relative to CB1954/NfsB. It is filed as ADME.
The next data set deals with T3, Nitroreductase (Bacillus amyloliquefaciens, UniProt Q8VSR5).
T3 sequence (Q8VSR5 whole entry): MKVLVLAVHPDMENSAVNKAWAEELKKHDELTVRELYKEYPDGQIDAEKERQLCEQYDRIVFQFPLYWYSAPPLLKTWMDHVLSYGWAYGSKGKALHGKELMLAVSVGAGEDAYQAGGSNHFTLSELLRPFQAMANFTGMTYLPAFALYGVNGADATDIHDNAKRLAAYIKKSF
In words: Substrate activity at Bacillus amyloliquefaciens nitroreductase ywrO assessed as ratio of Kcat/Km using NADPH as cofactor in sodium phosphate buffer at pH 7.5 by HPLC analysis relative to CB1954/NfsB. The data set is classed as ADME.

In data set [15] the test system is PC-3. In words: Cytotoxicity against human PC3 cells […] Staphylococcus saprophyticus nitroreductase NtrB assessed as reduction in cell viability in presence of NADH as cofactor after 48 hrs by SRB assay. The data set is classed as functional, cell-based. The settings on record: PC-3, 48 h. The procedure, abridged: (§1)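 Compounds were reduced outside the cells by purified His-tag (Ni column) Ssap-NtrB. The reaction mix held 600 µM NADH and compound (150, 39, 9 µM, or 180, 18, 1.8 nM) and was applied to PC-3 cells. Controls were compound alone in 25 mM Tris/HCl pH 7.5, and enzyme alone at 31 µg/mL. After 48 h, SRB absorbance was read at 492 nm and converted to % viability.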

Data set [16] has as its system Hep 3B2. Put plainly: Cytotoxicity against human Hep3B cells assessed as cell viability at 9 to 150 uM after 24 hrs by MTT assay relative to control. The data set is classed as functional. The method in brief: (§2)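 Hep3B hepatoma, PC-3 prostate cancer and HUVEC (healthy control) cells were exposed to nitro compounds at 150, 75, 38, 19 and 9 µM for 24 h and 48 h. Viability was read by MTT assay, and IC50 values were derived from the growth inhibition curves.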

In data set [17] the test system is Hep 3B2. Put plainly: Cytotoxicity against human Hep3B cells assessed as cell viability at 9 to 150 uM after 48 hrs by MTT assay relative to control. The data set is classed as functional. The procedure, abridged: as §2
Data set [18] relates to PC-3. In words: Cytotoxicity against human PC3 cells assessed as cell viability at 9 to 150 uM after 24 hrs by MTT assay relative to control. It is filed as functional. The method in brief:
as §2

Data set [19] concerns PC-3. In words: Cytotoxicity against human PC3 cells assessed as cell viability at 9 to 150 uM after 48 hrs by MTT assay relative to control. It is filed as functional. The method in brief: as §2
Data set [20] is described as follows: Cytotoxicity against human HUVEC cells assessed as cell viability at 9 to 150 uM after 24 hrs by MTT assay relative to control. To be noted: read-out: Activity. The data set is classed as cell-based. The method in brief: as §2
The nature of data set [21]: Cytotoxicity against human HUVEC cells assessed as cell viability at 9 to 150 uM after 48 hrs by MTT assay relative to control. The data set is classed as cell-based. The settings on record: read-out: Activity. The procedure, abridged: as §2
For data set [22], the system named is PC-3. Put plainly: Cytotoxicity against human PC3 cells assessed as reduction in cell viability after 48 hrs by SRB assay. The data set is classed as functional, cell-based. The method in brief: as §1
Data set [23] in a line: Substrate activity at Escherichia coli nitroreductase nfsA assessed as ratio of Kcat/Km using NADPH as cofactor in Tris-Cl buffer at pH 7.5 by spectrophotometric method based Michaelis-Menten plot analysis relative to CB1954/NfsB.

Activity calls are given as the source filed them. The rule behind the calls is not given here. A value given as a limit tells only on which side of the number the result lay.

In the case of `NC(=O)c1cc(N(CCCl)CCCl)c([N+](=O)[O-])cc1[N+](=O)[O-]`, the Kcat was determined as 26.4 s⁻¹ in data set [1] and 0.8 s⁻¹ on Putative nitroreductase [2]. Besides, the Kcat/Km in data set [3] worked out at 10560 s⁻¹ M⁻¹; at Putative nitroreductase [4], 9350 s⁻¹ M⁻¹. For the same compound, the “fold change (FC)” value was determined as 1.89 in [5] and 1.67 at Putative nitroreductase [6]. Moreover, at Putative nitroreductase [7], affinity was put at a Ki of 7.28 µM.

On to `NC(=O)c1cc(N2CC2)c([N+](=O)[O-])cc1[N+](=O)[O-]` [TRETAZICAR], for which the Kcat came to 16 s⁻¹ in [8], 62 s⁻¹ in [9] and 2.26 s⁻¹ at Putative nitroreductase [2]. Besides, the Km in the data set on nitroreductase nfsA was 220 µM; in data set [10] it was 11 mM; on Putative nitroreductase [11] it was 1.07 mM. For the same compound, the Kcat/Km in data set [12] came to 73000 s⁻¹ M⁻¹; in data set [13], 5600 s⁻¹ M⁻¹; at Putative nitroreductase [4], 2120 s⁻¹ M⁻¹. Besides, the “fold change (FC)” value in data set [14] amounted to 1; at Putative nitroreductase [6] it was 0.38; on Nitroreductase, 2.37; in [23] it was 13.04. The IC50 in the data set with PC-3 [15] was 1.79 nM. Also, the Ki at Putative nitroreductase [7] was 5.96 µM. Further, the Activity in the data set with Hep 3B2 [16], with Hep 3B2 [17], in the data set on PC-3 [18] and with PC-3 [19] was more than 80% in each case. For the same compound, the viability at 24 h, up to 150 µM in data set [20] is more than 80%. Besides, the viability at 48 h, up to 150 µM in [21] was more than 80%. The outcome in the data set with PC-3 [22] was inactive.
